How the values were obtained:
Rattus norvegicus [1] = experiment: Antagonists of apomorphine-induced aggression in male rats, administered perorally; format: functional
Outline: (§1)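 Male rats were dosed ip or orally as solutions or fine dispersions in water or 0.5% methylcellulose. Apomorphine-induced fighting between paired animals was scored 1 h after dosing, and stereotyped behavior was noted. Five pairs were used per dose. ED50 is the dose that cut fighting time by 50%, estimated approximately from two or three bracketing doses, and has no standard error.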

Rattus norvegicus [2] = experiment: Ability of intraperitoneally administered compound to antagonise apomorphine-induced aggression in male rats.; format: functional; outline: as §1
Rattus norvegicus [3] = experiment: Compounds were tested for their ability to antagonise apomorphine-induced aggression in male rats. compound was administered perorally.; format: functional; conditions: po; outline: as §1
Rattus norvegicus [4] = experiment: Inhibition of apomorphine-induced aggression in male rats after intraperitoneal administration of 25 mg/kg of compound; format: functional; conditions: ip
Outline: (§2)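 Male rats received a single screening dose, given in water or 0.5% methylcellulose as a solution or fine dispersion. Apomorphine-induced fighting in paired animals was observed starting 1 h after dosing, with five pairs per dose. The value is percent inhibition of fighting time at that dose. Stereotyped behavior was recorded during the fighting observation.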

Rattus norvegicus [5] = experiment: Inhibition of apomorphine-induced aggression in male rats after peroral administration of 25 mg/kg of compound; format: functional; conditions: route oral; outline: as §2
Rattus norvegicus [6] = experiment: Ability of intraperitoneally administered compound (25 mg/kg) to antagonise apomorphine-induced aggression in male rats; d indicates toxic at 25 mg/Kg; format: functional, organism-based
[7] = Rattus norvegicus, po, read-out: ED50
[8] = Rattus norvegicus, ip, read-out: ED50

CN(C)c1ncnc2c1ncn2Cc1cccc(N)c1
ED50 (Rattus norvegicus [1]; [7]): 58 mg/kg | ED50 (Rattus norvegicus [2]; [8]): 23 mg/kg

CC(C1CC1)n1cnc2c(N(C=O)C3CC3)ncnc21 (stereo not drawn)
ED50 (Rattus norvegicus [1]; [7]): 7.5 mg/kg | ED50 (Rattus norvegicus [2]; [8]): 2.5 mg/kg

CCN(C)c1ncnc2c1ncn2CC1CC1
ED50 (Rattus norvegicus [2]; [8]): 12.5 mg/kg

COc1nc(NC2CC2)c2ncn(CC3CC3)c2n1
ED50 (Rattus norvegicus [3]): 3.7 mg/kg

CCCn1cnc2c(NC3CC3)ncnc21
ED50 (Rattus norvegicus [2]; [8]): 6 mg/kg

CN(C)c1ncnc2c1ncn2C1CCCC1
inhibition in vivo at 25 mg/kg (Rattus norvegicus [4]): 27%

CCCn1cnc2c(N(C)C)ncnc21
ED50 (Rattus norvegicus [1]; [7]): 15 mg/kg | ED50 (Rattus norvegicus [2]; [8]): 14 mg/kg

CN(C)c1ncnc2c1ncn2CC1CCC1
ED50 (Rattus norvegicus [2]; [8]): 8 mg/kg

CCOc1nc(NC2CC2)c2ncn(CC3CC3)c2n1
ED50 (Rattus norvegicus [1]; [7]): 4 mg/kg | ED50 (Rattus norvegicus [2]; [8]): 0.8 mg/kg

CCCCn1cnc2c(N(C)C)ncnc21
ED50 (Rattus norvegicus [2]; [8]): 10 mg/kg

CN(C)c1ncnc2c1ncn2Cc1ccccc1
ED50 (Rattus norvegicus [1]; [7]): 52 mg/kg | ED50 (Rattus norvegicus [2]; [8]): 15 mg/kg

c1nc(NC2CC2)c2ncn(CC3CCC3)c2n1
ED50 (Rattus norvegicus [1]; [7]): 44 mg/kg | ED50 (Rattus norvegicus [2]; [8]): 10 mg/kg

COc1ccc(Cn2cnc3c(N(C)C)ncnc32)cc1
ED50 (Rattus norvegicus [2]; [8]): 58 mg/kg

CN(C)c1ncnc2c1ncn2Cc1ccccc1[N+](=O)[O-]
inhibition in vivo at 25 mg/kg (Rattus norvegicus [4]): 0%

CC(C)n1cnc2c(NC3CC3)ncnc21
ED50 (Rattus norvegicus [1]; [7]): 30 mg/kg | ED50 (Rattus norvegicus [2]; [8]): 4 mg/kg

CCN(c1ncnc2c1ncn2CC1CC1)C1CC1
ED50 (Rattus norvegicus [2]; [8]): 20 mg/kg

c1nc(NC2CC2)c2ncn(C3CC3)c2n1
ED50 (Rattus norvegicus [1]; [7]): 20 mg/kg | ED50 (Rattus norvegicus [2]; [8]): 4.5 mg/kg

CCNc1nc(NC2CC2)c2ncn(CC3CC3)c2n1
ED50 (Rattus norvegicus [3]): 11 mg/kg | ED50 (Rattus norvegicus [2]; [8]): 9 mg/kg

CC(C)Cn1cnc2c(NC3CC3)ncnc21
inhibition in vivo at 25 mg/kg (Rattus norvegicus [5]): 0% | ED50 (Rattus norvegicus [2]; [8]): 10 mg/kg

CC(C)(C)Nc1ncnc2c1ncn2CC1CC1
inhibition in vivo at 25 mg/kg (Rattus norvegicus [4]): 0%

CC(C1CC1)n1cnc2c(NC3CC3)ncnc21 (stereo in doubt; 59)
ED50 (Rattus norvegicus [1]): 25 mg/kg | ED50 (Rattus norvegicus [2]): 4.5 mg/kg

CN(C)c1ncnc2c1ncn2Cc1ccc(O)cc1
inhibition in vivo at 25 mg/kg (Rattus norvegicus [4]): 0%

CSc1nc(NC2CC2)c2ncn(CC3CC3)c2n1
ED50 (Rattus norvegicus [2]; [8]): 5 mg/kg

CN(C)c1ncnc2c1ncn2C1CC1
ED50 (Rattus norvegicus [1]; [7]): 25 mg/kg | ED50 (Rattus norvegicus [2]; [8]): 9 mg/kg

CN(C)c1ncnc2c1ncn2C1CCCCC1
inhibition in vivo at 25 mg/kg (Rattus norvegicus [4]): 70%

c1nc(NC2CC2)c2ncn(C3CCC3)c2n1
ED50 (Rattus norvegicus [2]; [8]): 19 mg/kg

CCCCn1cnc2c(NC3CC3)ncnc21
ED50 (Rattus norvegicus [2]; [8]): 18 mg/kg

CCN(CC)c1ncnc2c1ncn2CC1CC1
inhibition in vivo at 25 mg/kg (Rattus norvegicus [4]): 0%

CC(C)N(C)c1ncnc2c1ncn2CC1CC1
inhibition in vivo at 25 mg/kg (Rattus norvegicus [4]): 32%

O=CN(c1ncnc2c1ncn2C1CCC1)C1CC1
inhibition in vivo at 25 mg/kg (Rattus norvegicus [5]): 0% | ED50 (Rattus norvegicus [2]; [8]): 20 mg/kg

Nc1ncnc2c1ncn2CC1CC1
ED50 (Rattus norvegicus [2]; [8]): 20 mg/kg

CCCCCn1cnc2c(N(C)C)ncnc21
inhibition in vivo at 25 mg/kg (Rattus norvegicus [4]): 0%

CN(c1ncnc2c1ncn2CC1CC1)C1CC1
ED50 (Rattus norvegicus [1]; [7]): 35 mg/kg | ED50 (Rattus norvegicus [2]; [8]): 7.5 mg/kg

c1nc(NC2CC2)c2ncn(CC3CC3)c2n1
ED50 (Rattus norvegicus [1]; [7]): 12 mg/kg | ED50 (Rattus norvegicus [2]; [8]): 4 mg/kg

c1nc(NC2CC2)c2ncn(C3CCCC3)c2n1
ED50 (Rattus norvegicus [6]): Toxic

CC(C1CC1)n1cnc2c(NC3CC3)ncnc21 (stereo in doubt; 61)
ED50 (Rattus norvegicus [1]): >25 mg/kg | ED50 (Rattus norvegicus [2]): 12.5 mg/kg

CSCn1cnc2c(NC3CC3)ncnc21
ED50 (Rattus norvegicus [2]; [8]): 23 mg/kg

Nc1nc(NC2CC2)c2ncn(CC3CC3)c2n1
inhibition in vivo at 25 mg/kg (Rattus norvegicus [5]): 26% | ED50 (Rattus norvegicus [2]; [8]): 9 mg/kg

CCn1cnc2c(N(C)C)ncnc21
ED50 (Rattus norvegicus [2]; [8]): 15 mg/kg

c1nc(N2CCCCC2)c2ncn(CC3CC3)c2n1
inhibition in vivo at 25 mg/kg (Rattus norvegicus [4]): 28%

CN(C)c1ncnc2c1ncn2Cc1ccccc1F
ED50 (Rattus norvegicus [2]; [8]): 37 mg/kg

CN(C)c1ncnc2c1ncn2Cc1cccc(Cl)c1
ED50 (Rattus norvegicus [2]; [8]): 50 mg/kg

CN(C)c1ncnc2c1ncn2Cc1cccc(NC(=O)C(N)Cc2ccccc2)c1 (stereo not drawn)
ED50 (Rattus norvegicus [1]; [7]): 96 mg/kg | ED50 (Rattus norvegicus [2]; [8]): 27 mg/kg

CC(C)Cn1cnc2c(N(C)C)ncnc21
ED50 (Rattus norvegicus [1]; [7]): 22 mg/kg | ED50 (Rattus norvegicus [2]; [8]): 5 mg/kg

CC(C)n1cnc2c(N(C)C)ncnc21
ED50 (Rattus norvegicus [1]; [7]): 15 mg/kg | ED50 (Rattus norvegicus [2]; [8]): 11 mg/kg

FC(F)(F)c1nc(NC2CC2)c2ncn(CC3CC3)c2n1
ED50 (Rattus norvegicus [1]; [7]): 2 mg/kg | ED50 (Rattus norvegicus [2]; [8]): 0.9 mg/kg

O=CN(c1ncnc2c1ncn2CC1CC1)C1CC1
ED50 (Rattus norvegicus [1]; [7]): 30 mg/kg | ED50 (Rattus norvegicus [2]; [8]): 8 mg/kg

O=CN(c1ncnc2c1ncn2C1CC1)C1CC1
ED50 (Rattus norvegicus [1]; [7]): 7.4 mg/kg | ED50 (Rattus norvegicus [2]; [8]): 2.4 mg/kg

CC(C1CC1)n1cnc2c(NC3CC3)ncnc21 (stereo in doubt; 60)
ED50 (Rattus norvegicus [1]): 9 mg/kg | ED50 (Rattus norvegicus [2]): 2 mg/kg

c1ccc(Nc2ncnc3c2ncn3CC2CC2)cc1
inhibition in vivo at 25 mg/kg (Rattus norvegicus [4]): 0%

Clc1nc(NC2CC2)c2ncn(CC3CC3)c2n1
ED50 (Rattus norvegicus [1]; [7]): 4 mg/kg | ED50 (Rattus norvegicus [2]; [8]): 2.5 mg/kg

CCC(C)n1cnc2c(N(C)C)ncnc21 (stereo not drawn)
ED50 (Rattus norvegicus [2]; [8]): 14 mg/kg

CNc1nc(NC2CC2)c2ncn(CC3CC3)c2n1
ED50 (Rattus norvegicus [1]; [7]): 12.5 mg/kg | ED50 (Rattus norvegicus [2]; [8]): 3 mg/kg

CN(C)c1ncnc2c1ncn2C1CCCCCC1
inhibition in vivo at 25 mg/kg (Rattus norvegicus [4]): 0%

CN(C)c1ncnc2c1ncn2CC1CC1
ED50 (Rattus norvegicus [1]; [7]): 17 mg/kg | ED50 (Rattus norvegicus [2]; [8]): 4.5 mg/kg

CN(C)c1ncnc2c1ncn2C1CCC1
ED50 (Rattus norvegicus [1]; [7]): 26 mg/kg | ED50 (Rattus norvegicus [2]; [8]): 11 mg/kg

c1nc(NC2CC2)c2ncn(CC3CCCC3)c2n1
ED50 (Rattus norvegicus [2]; [8]): 15 mg/kg

CNc1ncnc2c1ncn2CC1CC1
inhibition in vivo at 25 mg/kg (Rattus norvegicus [5]): 38% | ED50 (Rattus norvegicus [2]; [8]): 12 mg/kg

c1nc(N2CCC2)c2ncn(CC3CC3)c2n1
inhibition in vivo at 25 mg/kg (Rattus norvegicus [4]): 30%

CN(c1ncnc2c1ncn2C1CC1)C1CC1
ED50 (Rattus norvegicus [1]; [7]): 12.5 mg/kg | ED50 (Rattus norvegicus [2]; [8]): 4.5 mg/kg

CC(=O)N(c1ncnc2c1ncn2C1CC1)C1CC1
inhibition in vivo at 25 mg/kg (Rattus norvegicus [4]): 22%

CN(C)c1ncnc2c1ncn2C
inhibition in vivo at 25 mg/kg (Rattus norvegicus [4]): 30%

CN(C)c1ncnc2c1ncn2CC1CCCCC1
inhibition in vivo at 25 mg/kg (Rattus norvegicus [4]): 0%

CCCOc1nc(NC2CC2)c2ncn(CC3CC3)c2n1
ED50 (Rattus norvegicus [1]; [7]): 2.5 mg/kg | ED50 (Rattus norvegicus [2]; [8]): 2.5 mg/kg

CCNc1ncnc2c1ncn2CC1CC1
ED50 (Rattus norvegicus [2]; [8]): 22 mg/kg

c1nc(NC2CCC2)c2ncn(CC3CC3)c2n1
inhibition in vivo at 25 mg/kg (Rattus norvegicus [4]): 0%

CCC(C)n1cnc2c(NC3CC3)ncnc21 (stereo not drawn)
ED50 (Rattus norvegicus [2]; [8]): 13.5 mg/kg

CCCNc1ncnc2c1ncn2CC1CC1
inhibition in vivo at 25 mg/kg (Rattus norvegicus [4]): 0%

O=CN(c1ncnc2c1ncn2CC1CCC1)C1CC1
ED50 (Rattus norvegicus [2]; [8]): 7 mg/kg

CN(C)c1ncnc2c1ncn2Cc1cccc(C#N)c1
ED50 (Rattus norvegicus [2]; [8]): 13 mg/kg

c1nc(NCC2CC2)c2ncn(CC3CC3)c2n1
inhibition in vivo at 25 mg/kg (Rattus norvegicus [4]): 28%

CN(C)c1ncnc2c1ncn2Cc1ccc(N)cc1
ED50 (Rattus norvegicus [2]; [8]): 17 mg/kg

From ChEMBL document CHEMBL1130214, “6-(alkylamino)-9-alkylpurines. A new class of potential antipsychotic agents” (1997)
